Results on 6 molecules are retold here after ChEMBL document CHEMBL4321819, “Simple Structural Modifications Converting a Bona fide MDM2 PROTAC Degrader into a Molecular Glue Molecule: A Cautionary Tale in the Design of PROTAC Degraders” (J Med Chem, 2019).

The source made the active and inactive calls. The rule behind the calls is not given here.

The target in assay [1] is E3 ubiquitin-protein ligase Mdm2 (Homo sapiens, UniProt Q00987). Nature of the assay: Displacement of PMDM6-F fluorescent probe from human recombinant His-tagged MDM2 (1 to 118 residues) after 15 mins by fluorescence polarization assay. Summed up:
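Recombinant human His-tagged MDM2 (residues 1–118) with a FAM-labelled p53-based peptide as fluorescent probe; competitive fluorescence-polarization binding. Mean ± standard error from at least three independent experiments.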
A general note: In fluorescence polarisation assays a small probe gives low polarisation when free and higher when bound to something large.

Assay [2] can be described thus: Antiproliferative activity against human RS4:11/IRMI-2 cells harboring p53 hotspot mutation Y236H/R249G assessed as MDM2-independent cell growth inhibition after 4 days by WST-8 assay. Type of assay: functional, cell-based. The conditions noted are these: RS4-11, 96 h. Summed up: (§1)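 Leukemia cells seeded at 10000–20000 cells/well, breast cancer lines at 5000–10000 cells/well. Serially diluted compound added, then 4 days at 37 °C, 5% CO2. Growth read with WST-8 reagent after at least 1 h, absorbance at 450 nm. RS4;11, MOLM-13 and breast lines were grown in RPMI 1640; MV-4-11 and HL-60 in IMDM; all with 10% FBS. Mean ± SE, at least three independent experiments.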

The test system of assay [3] is RS4-11. In words: Antiproliferative activity against human RS4:11 cells expressing wild type p53 assessed as MDM2-independent cell growth inhibition after 4 days by WST-8 assay. The conditions noted are these: RS4-11, 96 h. Type of assay: functional, cell-based. The gist of the method:
as §1

Assay [4] has as its system RS4-11. Nature of the assay: Antiproliferative activity against human RS4:11 cells expressing wild type p53 assessed as cell growth inhibition after 4 days by WST-8 assay. The conditions noted are these: RS4-11, 96 h. Type of assay: functional, cell-based. The gist of the method: as §1
Assay [5] concerns the target T1, Protein cereblon/Eukaryotic peptide chain release factor GTP-binding subunit ERF3A/DNA damage-binding protein 1/Cullin-4A (Homo sapiens) (UniProt Q96SW2+Q16531+Q13619+P15170). In words: Protac activity at GSPT1/CUL4/DDB1/CRBN in human RS4:11/IRMI-2 cells harboring p53 hotspot mutation Y236H/R249G assessed as decrease in GSPT1 protein level after 2 hrs by Western blot analysis. The format is cell-based. Summed up: (§2)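 RS4;11 (wild-type p53) or RS4;11/IRMI-2 (MDM2 inhibitor-resistant derivative, mutant p53) cells kept in RPMI 1640 with 10% FBS at 37 °C, 5% CO₂. 2×10^6 cells/well treated at the indicated concentrations and times, then lysed in ice-cold lysis buffer with protease inhibitor. GSPT1 detected by Western blot with a specific antibody.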
Background: In western blotting, separated proteins are transferred to a membrane and probed.

The target of assay [6] is T1, Protein cereblon/Eukaryotic peptide chain release factor GTP-binding subunit ERF3A/DNA damage-binding protein 1/Cullin-4A (Homo sapiens). Nature of the assay: Protac activity at GSPT1/CUL4/DDB1/CRBN in human RS4:11 cells expressing wild type p53 assessed as decrease in GSPT1 protein level after 2 hrs by Western blot analysis. The format is cell-based. Summed up:
as §2

Assay [7] is described as follows: Antiproliferative activity against human RS4:11/IRMI-2 cells harboring p53 hotspot mutation Y236H/R249G assessed as cell growth inhibition after 4 days by WST-8 assay. The format is functional, cell-based. Particulars: RS4-11, 96 h. Summed up:
as §1

Assay [8] deals with RS4-11. In words: Antiproliferative activity against human RS4:11 cells expressing wild type p53 assessed as cell growth inhibition without interaction with cereblon after 4 days by WST-8 assay. The format is functional, cell-based. Particulars: RS4-11, 96 h. Summed up: as §1
In general terms: Formazan colour is commonly taken as a measure of viable cells.

Assay [9] in a line: Antiproliferative activity against human RS4:11/IRMI-2 cells harboring p53 hotspot mutation Y236H/R249G assessed as cell growth inhibition without interaction with cereblon after 4 days by WST-8 assay. Type of assay: functional, cell-based. Particulars: RS4-11, 96 h. Summed up: as §1
The subject of assay [10] is MDA-MB-231. In words: Antiproliferative activity against human MDA-MB-231 cells harboring mutant p53 assessed as cell growth inhibition without interaction with cereblon after 4 days by WST-8 assay. Type of assay: functional, cell-based. The conditions noted are these: MDA-MB-231, 96 h.
The subject of assay [11] is MDA-MB-468. Nature of the assay: Antiproliferative activity against human MDA-MB-468 cells harboring mutant p53 assessed as cell growth inhibition without interaction with cereblon after 4 days by WST-8 assay. Type of assay: functional, cell-based. Particulars: MDA-MB-468, 96 h.
For assay [12], the target named is Eukaryotic peptide chain release factor GTP-binding subunit ERF3A (Homo sapiens, UniProt P15170). In words: Induction of GSPT1 degradation in human RS4:11 cells measured after 24 hrs by Western blot analysis. Type of assay: cell-based.
Chain of Eukaryotic peptide chain release factor GTP-binding subunit ERF3A (P15170 whole entry): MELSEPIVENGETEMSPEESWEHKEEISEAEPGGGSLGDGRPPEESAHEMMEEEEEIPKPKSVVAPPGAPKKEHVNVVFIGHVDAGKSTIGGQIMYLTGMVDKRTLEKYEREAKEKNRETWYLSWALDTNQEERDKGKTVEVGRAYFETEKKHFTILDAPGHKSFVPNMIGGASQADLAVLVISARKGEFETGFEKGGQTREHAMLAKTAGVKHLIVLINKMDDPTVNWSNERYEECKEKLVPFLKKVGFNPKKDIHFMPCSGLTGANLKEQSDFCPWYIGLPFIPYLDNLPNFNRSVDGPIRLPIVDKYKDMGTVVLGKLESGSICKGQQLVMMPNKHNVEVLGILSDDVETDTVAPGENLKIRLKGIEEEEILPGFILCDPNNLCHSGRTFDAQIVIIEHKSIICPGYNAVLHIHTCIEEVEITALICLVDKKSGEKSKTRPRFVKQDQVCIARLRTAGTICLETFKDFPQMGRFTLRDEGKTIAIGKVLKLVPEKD
In assay [13] the target is T1, Protein cereblon/Eukaryotic peptide chain release factor GTP-binding subunit ERF3A/DNA damage-binding protein 1/Cullin-4A (Homo sapiens). In words: Protac activity at GSPT1/CUL4/DDB1/CRBN in human RS4:11 cells expressing wild type p53 assessed as decrease in GSPT1 protein level at 1 to 3 uM after 24 hrs by Western blot analysis. The format is cell-based. The gist of the method:
as §2

For assay [14] the target is unchanged. In words: Protac activity at GSPT1/CUL4/DDB1/CRBN in human RS4:11/IRMI-2 cells harboring p53 hotspot mutation Y236H/R249G assessed as decrease in GSPT1 protein level at 1 to 3 uM after 24 hrs by Western blot analysis. The format is cell-based. The gist of the method: as §2

T1 sequence (P15170 whole entry, looked up): as the sequence (P15170 whole entry) above
T1 sequence (Q13619 whole entry, looked up): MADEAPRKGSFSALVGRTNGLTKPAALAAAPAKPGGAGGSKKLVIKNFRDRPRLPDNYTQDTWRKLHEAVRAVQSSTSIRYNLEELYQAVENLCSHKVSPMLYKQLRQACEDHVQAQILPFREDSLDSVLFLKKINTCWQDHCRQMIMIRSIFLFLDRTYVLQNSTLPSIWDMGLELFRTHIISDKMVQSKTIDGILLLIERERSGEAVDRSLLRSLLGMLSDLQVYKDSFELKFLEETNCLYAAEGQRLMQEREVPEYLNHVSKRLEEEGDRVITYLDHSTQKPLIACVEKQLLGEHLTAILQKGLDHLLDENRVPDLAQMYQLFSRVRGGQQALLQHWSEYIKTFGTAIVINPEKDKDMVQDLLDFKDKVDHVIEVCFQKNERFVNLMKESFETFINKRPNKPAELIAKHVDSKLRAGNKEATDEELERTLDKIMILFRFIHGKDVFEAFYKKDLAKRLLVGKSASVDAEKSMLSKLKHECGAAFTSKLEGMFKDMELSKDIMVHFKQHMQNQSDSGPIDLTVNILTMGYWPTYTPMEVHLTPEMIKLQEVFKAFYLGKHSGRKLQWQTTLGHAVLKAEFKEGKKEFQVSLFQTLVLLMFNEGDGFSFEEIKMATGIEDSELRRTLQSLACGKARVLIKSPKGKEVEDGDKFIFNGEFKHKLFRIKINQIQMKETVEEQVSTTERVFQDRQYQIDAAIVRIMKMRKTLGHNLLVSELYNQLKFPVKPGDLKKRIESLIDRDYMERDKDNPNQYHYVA
T1 sequence (Q16531 whole entry, looked up): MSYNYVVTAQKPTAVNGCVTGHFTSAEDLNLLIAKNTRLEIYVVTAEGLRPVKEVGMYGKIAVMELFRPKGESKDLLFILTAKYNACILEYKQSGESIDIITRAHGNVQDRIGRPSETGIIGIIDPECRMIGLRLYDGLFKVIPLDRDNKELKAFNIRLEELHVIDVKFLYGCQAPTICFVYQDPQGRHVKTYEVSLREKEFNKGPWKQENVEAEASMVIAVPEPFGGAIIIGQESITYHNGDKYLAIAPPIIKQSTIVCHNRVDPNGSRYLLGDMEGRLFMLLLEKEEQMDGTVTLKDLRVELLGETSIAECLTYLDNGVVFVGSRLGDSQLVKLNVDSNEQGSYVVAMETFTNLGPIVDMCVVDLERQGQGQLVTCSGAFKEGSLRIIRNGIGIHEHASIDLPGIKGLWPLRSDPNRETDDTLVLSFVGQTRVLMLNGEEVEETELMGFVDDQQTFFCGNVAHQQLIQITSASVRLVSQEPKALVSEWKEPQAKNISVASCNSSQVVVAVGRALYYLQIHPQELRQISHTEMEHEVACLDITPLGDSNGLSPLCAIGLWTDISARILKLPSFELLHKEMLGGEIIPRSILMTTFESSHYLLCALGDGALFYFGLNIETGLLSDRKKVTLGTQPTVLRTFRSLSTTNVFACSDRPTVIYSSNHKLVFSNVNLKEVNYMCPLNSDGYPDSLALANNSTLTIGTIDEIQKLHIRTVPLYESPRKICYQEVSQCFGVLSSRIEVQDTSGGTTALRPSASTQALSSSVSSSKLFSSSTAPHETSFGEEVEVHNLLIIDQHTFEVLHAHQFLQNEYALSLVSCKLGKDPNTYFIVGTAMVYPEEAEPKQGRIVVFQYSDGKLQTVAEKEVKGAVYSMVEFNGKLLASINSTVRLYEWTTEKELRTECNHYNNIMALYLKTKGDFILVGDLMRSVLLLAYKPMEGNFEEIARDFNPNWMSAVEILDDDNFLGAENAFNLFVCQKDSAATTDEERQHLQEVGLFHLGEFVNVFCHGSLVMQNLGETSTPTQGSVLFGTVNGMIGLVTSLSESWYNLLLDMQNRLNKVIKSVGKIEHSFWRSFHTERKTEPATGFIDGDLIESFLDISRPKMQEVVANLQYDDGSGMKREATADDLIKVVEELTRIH
T1 sequence (Q96SW2 whole entry, looked up): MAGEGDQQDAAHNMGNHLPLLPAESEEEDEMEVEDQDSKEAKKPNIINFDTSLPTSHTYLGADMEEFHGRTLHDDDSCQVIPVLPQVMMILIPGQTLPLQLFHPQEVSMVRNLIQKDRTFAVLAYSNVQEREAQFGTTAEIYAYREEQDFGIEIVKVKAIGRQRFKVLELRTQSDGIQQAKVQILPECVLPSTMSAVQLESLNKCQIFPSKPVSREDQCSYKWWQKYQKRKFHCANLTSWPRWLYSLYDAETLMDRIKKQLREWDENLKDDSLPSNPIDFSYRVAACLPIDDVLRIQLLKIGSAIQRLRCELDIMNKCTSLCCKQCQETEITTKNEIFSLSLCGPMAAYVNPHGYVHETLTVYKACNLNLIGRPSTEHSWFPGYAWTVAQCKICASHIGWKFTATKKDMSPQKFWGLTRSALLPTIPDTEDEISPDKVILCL
Chain of E3 ubiquitin-protein ligase Mdm2 (Q00987 whole entry, the tested form may be a part): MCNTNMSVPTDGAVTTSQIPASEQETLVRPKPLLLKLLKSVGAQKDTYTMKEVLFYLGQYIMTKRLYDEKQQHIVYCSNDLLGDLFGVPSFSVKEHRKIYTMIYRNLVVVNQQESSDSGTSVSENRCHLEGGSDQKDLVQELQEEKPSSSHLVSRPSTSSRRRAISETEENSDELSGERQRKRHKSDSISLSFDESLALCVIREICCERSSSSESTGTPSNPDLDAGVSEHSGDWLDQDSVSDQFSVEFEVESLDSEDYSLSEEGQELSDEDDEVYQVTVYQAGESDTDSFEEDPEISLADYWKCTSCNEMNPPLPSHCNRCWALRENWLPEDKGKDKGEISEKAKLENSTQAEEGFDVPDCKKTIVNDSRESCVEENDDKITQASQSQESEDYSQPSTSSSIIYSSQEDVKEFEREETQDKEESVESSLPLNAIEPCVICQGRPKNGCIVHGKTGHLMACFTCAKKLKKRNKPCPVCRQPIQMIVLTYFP

For orientation: IC50 means the concentration that inhibits the measured activity by half. Consider `O=C1CCC(N2Cc3c(CCCCCNC(=O)[C@@H]4NC5(CCCCC5)[C@@]5(C(=O)Nc6ccccc65)[C@H]4c4ccccc4)cccc3C2=O)C(=O)N1` (some centres undefined), for which the half-inhibitory concentration (IC50) is above 20 µM in assay [1], 0.0609 µM in assay [2] and 0.0486 µM in assay [3].
Take `O=C1CCC(N2Cc3c(CCCOCCOCCOCCNC(=O)[C@@H]4NC5(CCCCC5)[C@@]5(C(=O)Nc6cc(Cl)ccc65)[C@H]4c4cccc(Cl)c4F)cccc3C2=O)C(=O)N1` (some centres undefined): the figures for the IC50 in [4] and in assay [7] were 0.01 µM and 0.011 µM, respectively. In addition, the result in [5] and in assay [6] was Active.
With `CN1C(=O)CCC(N2Cc3c(CCCCCNC(=O)[C@@H]4NC5(CCCCC5)[C@@]5(C(=O)Nc6cc(Cl)ccc65)[C@H]4c4cccc(Cl)c4F)cccc3C2=O)C1=O` (some centres undefined), the 50% inhibitory concentration (IC50) in [8] is 2.49 µM; in [9], 6.85 µM; in [10] it was above 10 µM; in assay [11], above 10 µM.
As a reminder, the DC50 is the midpoint of the concentration-degradation curve. A high value points to a less potent degrader. For `O=C1CCC(N2Cc3c(CCCCNC(=O)[C@@H]4NC5(CCCCC5)[C@@]5(C(=O)Nc6cc(Cl)ccc65)[C@H]4c4cccc(Cl)c4F)cccc3C2=O)C(=O)N1` (some centres undefined), the concentration for half-maximal inhibition (IC50) in assay [4] amounted to 0.0025 µM; in [7], 0.0026 µM. In assay [12], the 50% degradation concentration (DC50) came out at 0.0011 µM. Moreover, the result in assay [5] and in assay [6] was Active.
As for `O=C1CCC(N2Cc3c(CCCCCNC(=O)[C@@H]4NC5(CCCCC5)[C@@]5(C(=O)Nc6cc(Cl)ccc65)[C@H]4c4ccccc4)cccc3C2=O)C(=O)N1` (some centres undefined), the half-inhibitory concentration (IC50) is above 20 µM in [1], 0.0224 µM in assay [2] and 0.0225 µM in assay [3].
As to `O=C1CCC(N2Cc3c(NC(=O)[C@@H]4NC5(CCCCC5)[C@@]5(C(=O)Nc6cc(Cl)ccc65)[C@H]4c4cccc(Cl)c4F)cccc3C2=O)C(=O)N1` (some centres undefined), the half-inhibitory concentration (IC50) in [4] came to 0.76 µM; in assay [7] it was 2.58 µM. Besides, in [12], the half-maximal degradation concentration (DC50) amounted to 2.3 µM. Moreover, the outcome in [13] and in assay [14] was Active.
